Reference: ChEMBL document CHEMBL1212813, “alpha-Amino-3-hydroxy-5-methyl-4-isoxazolepropionic acid (AMPA) antagonists: from bench to bedside” (J Med Chem, 2010)

Legend:
[1] = system: Mus musculus; test: Anticonvulsant activity in po dosed mouse assessed as inhibition of MES-induced tonic seizures; format: functional
Procedure, shortened: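 Mice were dosed orally 2 h before maximal electroshock. The read-out was protection from tonic convulsions, and an ED50 was derived.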

[2] = Displacement of [3H]kainate from kainate receptor in rat cortical membrane; format: cell membranes
[3] = target: Glutamate NMDA receptor; test: Inhibition of NMDA receptor glycine site from rat cortical membrane
[4] = Displacement of [3H]AMPA from AMPA receptor in rat cortical membrane; format: cell membranes
[5] = target: Glutamate NMDA receptor; test: Inhibition of NMDA receptor glutamate site from rat cortical membrane
[6] = system: Rattus norvegicus; test: Neuroprotective effect against middle cerebral artery occlusion-induced focal cerebral ischemia in iv dosed spontaneously hypertensive rat brain after 1 to 5 hrs of occlusion; format: functional
[7] = system: Rattus norvegicus; test: Anticonvulsant activity in ip dosed rat assessed as inhibition of MES-induced tonic seizures; format: functional
[8] = system: Mus musculus; test: Anticonvulsant activity in ip dosed DBA2 mouse assessed as inhibition of sound-induced clonic seizures; format: functional
[9] = Antagonist activity at AMPA receptor in rat cortical membrane assessed as inhibition of AMPA-induced membrane current; format: functional, cell membranes
[10] = system: Rattus norvegicus; test: Neuroprotective effect against middle cerebral artery occlusion-induced focal cerebral ischemia in iv dosed spontaneously hypertensive rat; format: functional
[11] = species: Rattus norvegicus; test: Selectivity ratio IC50 for rat AMPA receptor to IC50 rat kainate receptor
[12] = species: Homo sapiens; test: Antiepileptic activity in human patient assessed as reduction in refractory partial seizures; format: functional; design: scale not given: the % may be the effect or the level left
[13] = Antagonist activity at AMPA receptor in rat cortical membrane assessed as inhibition of AMPA-induced calcium accumulation; format: functional, cell membranes
[14] = system: Mus musculus; test: Anticonvulsant activity in po dosed mouse assessed as inhibition of PTZ-induced seizures; format: functional
[15] = system: Meriones unguiculatus; test: Neuroprotective activity against middle cerebral artery occlusion-induced focal cerebral ischemia in Mongolian gerbils assessed as reduction in infarct volume at 6 mg/kg, iv bid; format: functional; design: scale not given: the % may be the effect or the level left
[16] = species: Meriones unguiculatus; test: Neuroprotective activity against middle cerebral artery occlusion-induced focal cerebral ischemia in Mongolian gerbils assessed survival of hippocampal CA1 neurons; format: functional
[17] = species: Homo sapiens; test: Toxicity in human assessed as dizziness; format: organism-based; conditions: in vivo
[18] = species: Homo sapiens; test: Toxicity in human assessed as ataxia; format: organism-based; conditions: in vivo
[19] = target: Glutamate receptor ionotropic, kainate 1 (Homo sapiens) (UniProt P39086); test: Binding affinity to GluR5
Sequence of Glutamate receptor ionotropic, kainate 1 (Homo sapiens) (P39086 whole entry): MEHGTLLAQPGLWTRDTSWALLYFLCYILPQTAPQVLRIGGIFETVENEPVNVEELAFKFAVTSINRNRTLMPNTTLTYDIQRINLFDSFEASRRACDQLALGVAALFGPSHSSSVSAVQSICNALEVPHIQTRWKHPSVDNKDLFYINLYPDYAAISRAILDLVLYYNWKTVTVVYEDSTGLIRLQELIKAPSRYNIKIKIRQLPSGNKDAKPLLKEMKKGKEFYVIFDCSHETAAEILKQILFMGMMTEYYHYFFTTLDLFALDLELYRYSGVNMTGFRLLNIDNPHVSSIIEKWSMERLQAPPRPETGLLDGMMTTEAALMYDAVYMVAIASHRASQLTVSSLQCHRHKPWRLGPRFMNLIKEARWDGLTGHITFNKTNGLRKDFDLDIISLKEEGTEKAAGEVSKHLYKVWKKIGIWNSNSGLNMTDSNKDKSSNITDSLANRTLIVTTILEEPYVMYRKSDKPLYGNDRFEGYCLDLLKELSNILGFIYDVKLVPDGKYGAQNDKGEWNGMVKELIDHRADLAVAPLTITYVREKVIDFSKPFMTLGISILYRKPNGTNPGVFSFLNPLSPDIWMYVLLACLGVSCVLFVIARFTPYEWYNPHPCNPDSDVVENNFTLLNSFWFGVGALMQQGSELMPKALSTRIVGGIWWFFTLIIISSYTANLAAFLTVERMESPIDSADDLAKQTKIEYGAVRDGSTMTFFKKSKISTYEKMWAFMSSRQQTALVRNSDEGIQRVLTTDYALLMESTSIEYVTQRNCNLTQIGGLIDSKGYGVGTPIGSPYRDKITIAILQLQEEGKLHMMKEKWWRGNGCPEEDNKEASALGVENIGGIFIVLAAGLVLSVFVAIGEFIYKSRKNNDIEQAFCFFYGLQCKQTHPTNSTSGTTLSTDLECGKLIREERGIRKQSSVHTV

[20] = species: Meriones unguiculatus; test: Neuroprotective activity against middle cerebral artery occlusion-induced focal cerebral ischemia in Mongolian gerbils assessed as reduction in infarct volume in hemesphere; format: functional; design: scale not given: the % may be the effect or the level left
[21] = species: Homo sapiens; test: Toxicity in human assessed as occurance of systemic allodynia; format: organism-based; conditions: in vivo
[22] = target: Glutamate receptor ionotropic, kainate 3 (Homo sapiens, UniProt Q13003); test: Binding affinity to GluR7
Sequence of Glutamate receptor ionotropic, kainate 3 (Q13003 whole entry): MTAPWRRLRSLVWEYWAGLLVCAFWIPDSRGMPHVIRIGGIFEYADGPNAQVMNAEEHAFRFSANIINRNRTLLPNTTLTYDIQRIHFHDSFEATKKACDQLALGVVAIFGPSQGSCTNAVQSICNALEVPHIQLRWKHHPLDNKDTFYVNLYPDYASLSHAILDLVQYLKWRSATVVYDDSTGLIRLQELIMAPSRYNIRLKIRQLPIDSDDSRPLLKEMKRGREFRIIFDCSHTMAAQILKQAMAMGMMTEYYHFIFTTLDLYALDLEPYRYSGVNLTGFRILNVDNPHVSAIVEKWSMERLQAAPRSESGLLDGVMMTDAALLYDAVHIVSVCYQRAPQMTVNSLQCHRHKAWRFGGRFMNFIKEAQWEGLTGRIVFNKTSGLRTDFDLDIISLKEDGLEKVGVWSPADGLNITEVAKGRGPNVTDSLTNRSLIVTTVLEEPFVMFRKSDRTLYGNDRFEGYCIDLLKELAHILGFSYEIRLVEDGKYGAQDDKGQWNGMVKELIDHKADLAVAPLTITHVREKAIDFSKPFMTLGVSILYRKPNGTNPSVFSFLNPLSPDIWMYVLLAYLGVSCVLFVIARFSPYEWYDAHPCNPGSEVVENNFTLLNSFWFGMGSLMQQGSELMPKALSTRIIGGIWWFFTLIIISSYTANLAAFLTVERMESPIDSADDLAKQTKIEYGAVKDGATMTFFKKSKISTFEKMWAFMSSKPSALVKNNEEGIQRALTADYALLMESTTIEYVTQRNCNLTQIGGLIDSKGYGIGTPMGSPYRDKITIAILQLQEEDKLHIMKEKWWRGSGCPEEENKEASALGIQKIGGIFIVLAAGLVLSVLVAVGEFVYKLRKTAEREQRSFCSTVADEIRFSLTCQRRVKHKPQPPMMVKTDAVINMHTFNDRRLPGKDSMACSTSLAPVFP

[23] = system: Mus musculus; test: Anticonvulsant activity in ip dosed mouse assessed as inhibition of MES-induced tonic seizures; format: functional
[24] = species: Homo sapiens; test: Toxicity in human assessed as hazy vision; format: organism-based; conditions: in vivo
[25] = target: T1, Glutamate receptor ionotropic, kainate 2 (Homo sapiens, UniProt Q13002); conditions: 10 uM
T1 sequence (Q13002 whole entry): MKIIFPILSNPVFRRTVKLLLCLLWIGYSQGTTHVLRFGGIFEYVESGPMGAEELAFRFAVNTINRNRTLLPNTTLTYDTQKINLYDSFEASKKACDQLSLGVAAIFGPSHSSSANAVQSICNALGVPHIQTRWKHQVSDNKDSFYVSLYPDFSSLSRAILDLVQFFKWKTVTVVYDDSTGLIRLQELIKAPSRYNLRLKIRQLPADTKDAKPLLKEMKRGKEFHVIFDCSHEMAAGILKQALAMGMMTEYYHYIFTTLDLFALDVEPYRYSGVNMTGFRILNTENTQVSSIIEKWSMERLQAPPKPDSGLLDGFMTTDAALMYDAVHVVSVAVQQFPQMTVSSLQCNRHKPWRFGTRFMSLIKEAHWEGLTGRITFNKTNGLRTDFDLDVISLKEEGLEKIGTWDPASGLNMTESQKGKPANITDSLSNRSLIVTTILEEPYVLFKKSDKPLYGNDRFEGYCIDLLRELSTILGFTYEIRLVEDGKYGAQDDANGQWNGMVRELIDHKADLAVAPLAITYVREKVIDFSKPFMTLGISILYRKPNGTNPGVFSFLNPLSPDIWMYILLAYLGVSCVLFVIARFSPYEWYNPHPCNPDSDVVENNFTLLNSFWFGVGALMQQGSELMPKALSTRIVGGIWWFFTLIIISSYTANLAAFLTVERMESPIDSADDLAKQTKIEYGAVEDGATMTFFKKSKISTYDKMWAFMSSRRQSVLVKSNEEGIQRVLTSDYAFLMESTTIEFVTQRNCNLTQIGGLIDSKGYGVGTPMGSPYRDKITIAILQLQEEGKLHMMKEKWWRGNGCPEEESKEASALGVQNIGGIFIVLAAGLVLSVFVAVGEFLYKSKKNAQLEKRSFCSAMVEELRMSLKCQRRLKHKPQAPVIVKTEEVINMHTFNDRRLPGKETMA

[26] = species: Meriones unguiculatus; test: Neuroprotective activity against middle cerebral artery occlusion-induced focal cerebral ischemia in Mongolian gerbils assessed as reduction in infarct volume in cortex; format: functional; design: scale not given: the % may be the effect or the level left
[27] = target: T1, Glutamate receptor ionotropic, kainate 2; test: Binding affinity to GluR6
[28] = species: Homo sapiens; test: Toxicity in human assessed as sedation; format: organism-based; conditions: in vivo
[29] = species: Felis catus; test: Neuroprotective activity against middle cerebral artery occlusion-induced focal cerebral ischemia in cat assessed as reduction in infarct volume in cortex; format: functional; design: scale not given: the % may be the effect or the level left
[30] = species: Felis catus; test: Neuroprotective activity against middle cerebral artery occlusion-induced focal cerebral ischemia in cat assessed as reduction in infarct volume in hemesphere; format: functional; design: scale not given: the % may be the effect or the level left
[31] = target: T2, Solute carrier family 22 member 11 (Homo sapiens, UniProt Q9NSA0); test: Inhibition of human OAT4
T2 sequence (Q9NSA0 whole entry): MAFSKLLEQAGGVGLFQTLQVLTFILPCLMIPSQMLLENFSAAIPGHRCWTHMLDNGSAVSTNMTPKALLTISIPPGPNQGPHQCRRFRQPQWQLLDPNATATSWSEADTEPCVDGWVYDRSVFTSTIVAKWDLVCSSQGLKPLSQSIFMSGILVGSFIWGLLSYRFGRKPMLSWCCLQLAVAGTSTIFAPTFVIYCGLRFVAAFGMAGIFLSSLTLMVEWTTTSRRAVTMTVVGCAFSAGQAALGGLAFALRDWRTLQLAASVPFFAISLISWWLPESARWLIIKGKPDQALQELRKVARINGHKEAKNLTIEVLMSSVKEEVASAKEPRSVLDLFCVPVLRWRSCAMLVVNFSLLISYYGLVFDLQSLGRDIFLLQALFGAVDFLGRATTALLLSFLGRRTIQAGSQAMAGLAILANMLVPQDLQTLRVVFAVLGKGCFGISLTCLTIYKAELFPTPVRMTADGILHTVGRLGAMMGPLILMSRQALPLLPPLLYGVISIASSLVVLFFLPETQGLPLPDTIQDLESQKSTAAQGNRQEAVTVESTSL

[32] = target: T3, Organic anion transporter 3 (Homo sapiens, UniProt Q8TCC7); test: Inhibition of human OAT3
T3 sequence (Q8TCC7 whole entry): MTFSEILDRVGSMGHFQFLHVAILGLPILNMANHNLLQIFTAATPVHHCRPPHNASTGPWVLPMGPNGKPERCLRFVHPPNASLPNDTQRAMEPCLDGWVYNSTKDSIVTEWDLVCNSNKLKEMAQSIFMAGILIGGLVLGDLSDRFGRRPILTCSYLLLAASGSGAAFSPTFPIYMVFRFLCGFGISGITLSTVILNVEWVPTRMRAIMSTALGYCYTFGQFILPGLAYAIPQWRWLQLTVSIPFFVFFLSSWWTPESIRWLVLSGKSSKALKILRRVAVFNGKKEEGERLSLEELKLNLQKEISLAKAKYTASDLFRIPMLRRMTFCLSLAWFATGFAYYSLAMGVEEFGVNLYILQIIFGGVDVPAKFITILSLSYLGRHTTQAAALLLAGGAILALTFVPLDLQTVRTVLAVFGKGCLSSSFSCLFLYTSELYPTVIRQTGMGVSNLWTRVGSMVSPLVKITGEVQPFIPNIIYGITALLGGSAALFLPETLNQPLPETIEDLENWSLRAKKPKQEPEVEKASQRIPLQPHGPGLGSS

[33] = system: Rattus norvegicus; test: Neuroprotective effect against middle cerebral artery occlusion-induced focal cerebral ischemia in spontaneously hypertensive rat at 20 mg/kg, iv after 3 hrs of occlusion; format: functional
[34] = system: Rattus norvegicus; test: Neuroprotective effect against middle cerebral artery occlusion-induced focal cerebral ischemia in spontaneously hypertensive rat at 20 mg/kg, iv after 2 hrs of occlusion; format: functional
[35] = target: T4, Solute carrier family 22 member 6 (Homo sapiens, UniProt Q4U2R8); test: Inhibition of human OAT1
T4 sequence (Q4U2R8 whole entry): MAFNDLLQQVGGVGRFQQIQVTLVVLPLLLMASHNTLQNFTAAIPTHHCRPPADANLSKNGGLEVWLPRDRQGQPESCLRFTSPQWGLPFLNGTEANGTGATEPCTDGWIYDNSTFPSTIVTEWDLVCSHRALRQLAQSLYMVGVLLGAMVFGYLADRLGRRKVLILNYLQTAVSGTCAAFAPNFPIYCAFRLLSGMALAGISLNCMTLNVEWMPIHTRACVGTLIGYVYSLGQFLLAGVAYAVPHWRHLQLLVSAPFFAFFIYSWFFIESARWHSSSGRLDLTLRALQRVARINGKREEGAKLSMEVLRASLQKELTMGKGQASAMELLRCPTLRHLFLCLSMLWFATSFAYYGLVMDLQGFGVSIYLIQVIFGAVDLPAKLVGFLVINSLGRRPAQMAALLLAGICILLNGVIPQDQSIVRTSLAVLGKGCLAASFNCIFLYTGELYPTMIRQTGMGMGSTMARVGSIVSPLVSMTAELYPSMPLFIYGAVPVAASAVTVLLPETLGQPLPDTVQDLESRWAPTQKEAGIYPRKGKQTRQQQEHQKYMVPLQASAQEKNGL

[36] = system: Rattus norvegicus; test: […] effect against middle cerebral artery occlusion-induced focal cerebral ischemia in spontaneously hypertensive rat assessed as reduction in infarct volume at 20 mg/kg, iv after 2 hrs of occlusion; format: functional; design: scale not given: the % may be the effect or the level left

Nc1ccncc1 [DALFAMPRIDINE]
ED50 [1]: 8.4 mg/kg

O=c1[nH]c2cc([N+](=O)[O-])c([N+](=O)[O-])cc2[nH]c1=O [DNQX]
IC50 [2]: 2 µM | IC50 [3]: 9.5 µM | IC50 [4]: 0.5 µM | IC50 [5]: 40 µM

O=c1[nH]c2cc(C(F)(F)F)c(N3CCOCC3)cc2n(CP(=O)(O)O)c1=O [FANAPANEL]
Activity [6]: 19% | ED50 [7]: 13 mg/kg | IC50 [2]: 2.5 µM | IC50 [3]: 5.15 µM | IC50 [4]: 0.12 µM | IC50 [5]: 2.8 µM

CN(C)CCOc1ccccc1-c1nc(-c2ccccc2)no1 [IRAMPANEL]
ED50 [8]: 23.4 mg/kg | IC50 [9]: 8.5 µM

O=C(O)CCS [MERCAPTOPROPIONIC ACID]
ED50 [1]: 17.1 mg/kg

NS(=O)(=O)c1cccc2c1c([N+](=O)[O-])cc1nc(O)c(O)nc12 [NBQX]
Activity [10]: 30% | ED50 [8]: 27.8 mg/kg | Ratio IC50 [11]: > 30 | IC50 [2]: 4.8 µM | IC50 [3]: > 100 µM | IC50 [4]: 0.15 µM | IC50 [5]: > 90 µM

CN1CCC[C@H]1c1cccnc1 [NICOTINE]
ED50 [1]: 22.7 mg/kg

C1CCc2nnnn2CC1 [PENTYLENETETRAZOL]
ED50 [1]: 16.8 mg/kg

N#Cc1ccccc1-c1cc(-c2ccccn2)cn(-c2ccccc2)c1=O [PERAMPANEL]
ED50 [1]: 1.6 mg/kg | ED50 [8]: 0.47 mg/kg | Activity [12]: 40% | IC50 [13]: 0.093 µM | ED50 [14]: 0.94 mg/kg

O=C1C[C@@H]2OCC=C3CN4CC[C@]56c7ccccc7N1[C@H]5[C@H]2[C@H]3C[C@H]46 [STRYCHNINE]
ED50 [1]: 17.4 mg/kg

CC(=O)N1N=C(c2ccc(N)cc2)c2cc3c(cc2C[C@H]1C)OCO3 [TALAMPANEL]
Activity [15]: 47% | Activity [16]: 25% | Activity [17]: 52% | ED50 [1]: 8.6 mg/kg | Activity [18]: 26%

O=C(O)[C@@H]1C[C@H]2C[C@@H](CCc3nn[nH]n3)CC[C@H]2CN1 [TEZAMPANEL ANHYDROUS]
Kb [19]: 0.2 µM | Activity [20]: 25% | Activity [21]: <= 58% | Ki [22]: > 100 µM | ED50 [23]: 2.9 mg/kg | Activity [24]: 20% | inhibition [25]: < 20% | IC50 [2]: 28.1 µM | Activity [26]: 31% | Ki [27]: > 100 µM | Activity [28]: 15% | Activity [29]: 19% | Activity [30]: 18% | IC50 [4]: 1.3 µM | Ki [4]: 0.68 µM

O=c1[nH]c2cc(-n3ccnc3)c([N+](=O)[O-])cc2[nH]c1=O [YM-90K]
Ki [2]: 2.2 µM | Ki [4]: 0.084 µM | Ki [5]: > 100 µM

O=C(O)Cn1c(=O)c(=O)[nH]c2cc([N+](=O)[O-])c(-n3ccnc3)cc21 [ZONAMPANEL]
IC50 [31]: 300 µM | IC50 [32]: 6.6 µM | Activity [33]: 35% | IC50 [2]: 4.6 µM | Activity [34]: 45% | IC50 [35]: 3 µM | Activity [36]: 55% | IC50 [3]: > 100 µM | Ki [4]: 0.096 µM | IC50 [5]: > 100 µM
